The values that follow come from ChEMBL document CHEMBL1139225, “Metabolism-based identification of a potent thrombin receptor antagonist” (J Med Chem, 2007).

Converted amounts (≈) assume the structure as drawn.

The target of data set [1] is T1, Proteinase-activated receptor 1 (Homo sapiens, UniProt P25116).
T1 sequence (P25116 whole entry): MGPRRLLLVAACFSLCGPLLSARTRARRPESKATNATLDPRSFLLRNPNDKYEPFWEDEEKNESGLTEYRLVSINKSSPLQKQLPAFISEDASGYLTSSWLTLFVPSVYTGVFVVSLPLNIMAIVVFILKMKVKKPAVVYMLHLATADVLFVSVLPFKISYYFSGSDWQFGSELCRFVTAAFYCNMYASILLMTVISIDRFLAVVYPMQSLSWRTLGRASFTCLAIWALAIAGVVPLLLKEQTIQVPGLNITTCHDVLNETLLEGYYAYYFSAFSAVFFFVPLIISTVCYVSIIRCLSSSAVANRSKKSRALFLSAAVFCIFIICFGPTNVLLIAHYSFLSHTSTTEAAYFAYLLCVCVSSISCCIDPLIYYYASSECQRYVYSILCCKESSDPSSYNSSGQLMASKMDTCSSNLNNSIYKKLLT
In words: Displacement of [3H]haTRAP from PAR1 in human platelet membrane. The class given is cell membranes.

Data set [2] can be described thus: AUC (0-24h) in Sprague-Dawley rat at 300 mg/kg, po after 10 days. The class given is ADME, organism-based. Also noted: time < 24 hr, dose 300 mg/kg, route oral. The settings on record: plasma. The procedure, abridged: (§1)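 Fed male Sprague Dawley rats, four per group, given the compound orally once daily for 10 consecutive days in 0.4% methylcellulose (100 and 300 mg/kg groups). On day 1 and day 10, plasma concentrations of parent and hydroxylated metabolites were measured at 1, 2, 4, 8, 12 and 24 h, giving AUC(0-24 h) and Cmax.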

Data set [3] is described as follows: Plasma concentration in cynomolgus monkey at 24 hrs. The class given is ADME, organism-based, Macaca fascicularis. In short, it runs like this: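 Cynomolgus monkeys were given an oral dose of 3 mg/kg in 0.4% methylcellulose. Plasma was sampled at 6 and 24 h and analysed by LC-MS/MS.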
The nature of data set [4]: Cmax in Sprague-Dawley rat at 300 mg/kg, po after 1 day. The class given is ADME, organism-based. Also noted: dose 300 mg/kg, route oral. Conditions: in vivo. The procedure, abridged: as §1
Data set [5] can be described thus: AUC (0-6h) in rat after oral administration. Also noted: time < 6 hr, route oral. Conditions: plasma. The class given is ADME, organism-based.
The nature of data set [6]: AUC (0-24h) in Sprague-Dawley rat at 300 mg/kg, po after 1 day. On the set-up: time < 24 hr, dose 300 mg/kg, route oral. The settings on record: plasma. The class given is ADME, organism-based. The procedure, abridged: as §1
The nature of data set [7]: Cmax in Sprague-Dawley rat at 300 mg/kg, po after 10 days. The class given is ADME, organism-based. On the set-up: dose 300 mg/kg, route oral. The settings on record: in vivo. In short, it runs like this:
as §1

The nature of data set [8]: AUC (0-6h) in rat at 10 mg/kg, po. The class given is ADME, organism-based. Also noted: time < 6 hr, dose 10 mg/kg, route oral. Conditions: plasma. The procedure, abridged: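 Rat oral pharmacokinetics at 10 mg/kg dosed in 20% HPβCD. Plasma exposure was reported as AUC(0-6).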
Data set [9] in a line: Solubility of the compound. In kind it is physicochemical.
For data set [10], the system named is Rattus norvegicus. In words: Increase in liver to body weight ratio in Sprague-Dawley rat at 300 mg/kg, po. In kind it is functional. In short, it runs like this:
(§2)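 Ten-day enzyme induction study. Fed male Sprague Dawley rats, four per group, were dosed orally once daily at 100 or 300 mg/kg in 0.4% methylcellulose. Liver/body weight ratio, spectral cytochrome P450, and CYP1A and CYP2B levels were expressed relative to a control group.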

The test system of data set [11] is Rattus norvegicus. In words: Increase in hepatic enzyme CYP2B in Sprague-Dawley rat at 100 mg/kg, po. The class given is functional. In short, it runs like this:
as §2

Data set [12] relates to Rattus norvegicus. In words: Increase in hepatic enzyme CYP1A in Sprague-Dawley rat at 100 mg/kg, po. The class given is functional. The procedure, abridged:
as §2

Data set [13] concerns Rattus norvegicus. In words: Increase in hepatic enzyme CYP2B in Sprague-Dawley rat at 300 mg/kg, po. The class given is functional. In short, it runs like this: as §2
The test system of data set [14] is Rattus norvegicus. In words: Increase in hepatic enzyme CYP1A in Sprague-Dawley rat at 300 mg/kg, po. In kind it is functional. In short, it runs like this: as §2
Data set [15] deals with Rattus norvegicus. Briefly: Increase in liver to body weight ratio in Sprague-Dawley rat at 100 mg/kg, po. In kind it is functional. In short, it runs like this: as §2

The compound `C[C@H]1OC(=O)[C@@H]2C[C@@H]3CC[C@H](O)C[C@H]3[C@H](/C=C/c3ccc(-c4cccc(C(F)(F)F)c4)cn3)[C@H]12` showed a concentration for half-maximal inhibition (IC50) in data set [1] of 845 nM.
Still for that read-out and setting: then `C[C@H]1OC(=O)[C@@H]2C[C@@H]3CC(F)(F)CC[C@H]3[C@H](/C=C/c3ccc(-c4ccccc4Cl)cn3)[C@H]12`, with 11 nM.
The same measure, in the same setting: then `C[C@H]1OC(=O)[C@@H]2C[C@@H]3C[C@H](O)CC[C@H]3[C@H](/C=C/c3ccc(-c4ccc(F)cc4)cn3)[C@H]12`, with 829 nM; and `C[C@H]1OC(=O)[C@@H]2C[C@@H]3C[C@H](O)CC[C@H]3[C@H](/C=C/c3ccc(-c4cccc(F)c4)cn3)[C@H]12`, with 28 nM.
For `C[C@H]1OC(=O)[C@@H]2C[C@H]3[C@@H](CCC[C@@H]3O)[C@H](/C=C/c3ccc(-c4cccc(C(F)(F)F)c4)cn3)[C@H]12`, the AUC at 24 h in data set [2] is 150000 ng·h/mL. Further, in [3], the concentration at 24 h stood at 160 ng/mL. Further, in data set [1], the IC50 was 41 nM. Also, the results for the Cmax in [4] and in data set [7] were 29000 ng/mL and 79000 ng/mL, respectively. The exposure AUC(0-t) at 6 h in data set [5] amounted to 5760 ng·h/mL. Moreover, the exposure AUC(0-t) at 24 h in data set [6] was 49000 ng·h/mL.
`C[C@H]1OC(=O)[C@@H]2C[C@@H]3C[C@H](O)CC[C@H]3[C@H](/C=C/c3ccc(-c4cccc(Cl)c4)cn3)[C@H]12` had a concentration for half-maximal inhibition (IC50) in data set [1] of 38.5 nM.
Still for that read-out and setting: then `C[C@H]1OC(=O)[C@@H]2C[C@@H]3C[C@H](O)CC[C@H]3[C@H](/C=C/c3ccc(-c4cc(Cl)ccc4Cl)cn3)[C@H]12`, with 97 nM; and `C[C@H]1OC(=O)[C@@H]2C[C@@H]3CC[C@@H](O)C[C@H]3[C@H](/C=C/c3ccc(-c4cccc(C(F)(F)F)c4)cn3)[C@H]12`, with 481 nM.
As to `C[C@H]1OC(=O)[C@@H]2C[C@H]3[C@@H](CCCC3(F)F)[C@H](/C=C/c3ccc(-c4cccc(C(F)(F)F)c4)cn3)[C@H]12`, in [8], the AUC(0-t) at 6 h was found to be 1200 ng·h/mL. In data set [9], this compound gave a solubility of 5 µM (≈ 2.46 µg/mL). The compound also displayed a half-inhibitory concentration (IC50) in data set [1] of 53 nM.
As for `C[C@H]1OC(=O)[C@@H]2C[C@@H]3CCCC[C@H]3[C@H](/C=C/c3ccc(-c4cccc(C(F)(F)F)c4)cn3)[C@H]12`, in data set [2], the AUC at 24 h came out at 21000 ng·h/mL. Also, the Activity is given as 34% in the data set on Rattus norvegicus [10]; 2.5 with Rattus norvegicus [11]; 1.8 with Rattus norvegicus [12]; 21 in the data set with Rattus norvegicus [13]; 3.6 in the data set on Rattus norvegicus [14]; 10% with Rattus norvegicus [15]. Besides, the values for the Cmax in data set [4] and in [7] were 29000 ng/mL and 17000 ng/mL, respectively. Further, in data set [6], the AUC(0-t) at 24 h amounted to 35000 ng·h/mL.
For `Cc1cccc(-c2ccc(/C=C/[C@H]3[C@@H]4CC[C@@H](O)C[C@H]4C[C@H]4C(=O)O[C@H](C)[C@@H]34)nc2)c1`, the 50% inhibitory concentration (IC50) in [1] was found to be 147 nM.
On the same count and under the same terms, then `C[C@H]1OC(=O)[C@@H]2C[C@@H]3CC(F)(F)CC[C@H]3[C@H](/C=C/c3ccc(-c4cccc(F)c4)cn3)[C@H]12`, with 15 nM.
